{"source": "the M2OR odorant receptor database", "data": [{"target": "T1, OR2H2 (Homo sapiens) (UniProt O95918)", "T1 sequence (whole entry)": "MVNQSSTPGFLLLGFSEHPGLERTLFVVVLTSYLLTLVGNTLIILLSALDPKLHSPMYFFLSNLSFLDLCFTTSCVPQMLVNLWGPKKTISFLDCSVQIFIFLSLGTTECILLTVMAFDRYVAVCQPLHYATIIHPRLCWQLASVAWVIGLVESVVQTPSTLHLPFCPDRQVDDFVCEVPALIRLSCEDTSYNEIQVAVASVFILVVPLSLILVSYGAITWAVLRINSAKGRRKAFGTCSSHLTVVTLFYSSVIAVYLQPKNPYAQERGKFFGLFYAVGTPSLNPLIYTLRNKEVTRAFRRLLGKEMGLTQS", "conditions": "stereoisomer not certain", "summary_of_the_method": "(§1)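 Whether a receptor–molecule pair is responsive (active) rests on the original authors' judgment that its measured signal was statistically different from baseline. Pairs without that judgment are non-responsive (inactive). Sources used varied assay methods, commonly transient luciferase assays in mammalian cell lines.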", "values": [{"smiles": "Cc1c([N+](=O)[O-])c(C)c([N+](=O)[O-])c(C(C)(C)C)c1[N+](=O)[O-]", "odorant receptor agonist call": "inactive"}, {"smiles": "C=CCOC(=O)Cc1ccccc1", "odorant receptor agonist call": "inactive"}, {"smiles": "O=CC=Cc1ccccc1", "odorant receptor agonist call": "inactive"}]}, {"target": "T2, OR2J2 (Homo sapiens) (UniProt O76002)", "T2 sequence (whole entry)": "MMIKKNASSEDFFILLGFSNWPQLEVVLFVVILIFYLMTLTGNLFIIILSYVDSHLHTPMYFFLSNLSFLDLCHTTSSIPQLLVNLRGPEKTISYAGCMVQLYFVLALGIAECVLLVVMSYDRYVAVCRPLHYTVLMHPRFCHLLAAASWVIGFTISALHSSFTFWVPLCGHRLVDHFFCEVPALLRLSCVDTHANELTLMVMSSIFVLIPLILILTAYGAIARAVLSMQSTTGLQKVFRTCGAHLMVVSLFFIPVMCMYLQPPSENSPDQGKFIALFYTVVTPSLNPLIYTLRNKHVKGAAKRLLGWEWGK", "conditions": "stereoisomer not certain", "summary_of_the_method": "as §1", "values": [{"smiles": "Cc1c([N+](=O)[O-])c(C)c([N+](=O)[O-])c(C(C)(C)C)c1[N+](=O)[O-]", "odorant receptor agonist call": "inactive"}, {"smiles": "C=CCc1ccccc1", "odorant receptor agonist call": "inactive"}, {"smiles": "C=CCOC(=O)Cc1ccccc1", "odorant receptor agonist call": "inactive"}, {"smiles": "CCC1CCC(=O)O1", "note": "(stereo not given)", "odorant receptor agonist call": "inactive"}, {"smiles": "O=c1cc(O)c2ccccc2o1", "odorant receptor agonist call": "inactive"}]}, {"target": "T3, OR2J3 (Homo sapiens) (UniProt O76001)", "T3 sequence (whole entry)": "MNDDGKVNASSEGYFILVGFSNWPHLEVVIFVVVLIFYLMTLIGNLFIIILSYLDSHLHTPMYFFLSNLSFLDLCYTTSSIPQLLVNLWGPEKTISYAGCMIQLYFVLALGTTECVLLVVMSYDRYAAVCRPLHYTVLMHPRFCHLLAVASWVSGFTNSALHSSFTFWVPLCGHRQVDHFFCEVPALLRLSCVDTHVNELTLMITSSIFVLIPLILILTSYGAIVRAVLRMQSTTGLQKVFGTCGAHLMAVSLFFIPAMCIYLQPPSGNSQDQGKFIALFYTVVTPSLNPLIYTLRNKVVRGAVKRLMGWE", "conditions": "stereoisomer not certain", "summary_of_the_method": "as §1", "values": [{"smiles": "Cc1c([N+](=O)[O-])c(C)c([N+](=O)[O-])c(C(C)(C)C)c1[N+](=O)[O-]", "odorant receptor agonist call": "active"}, {"smiles": "C=CCOC(=O)Cc1ccccc1", "odorant receptor agonist call": "inactive"}, {"smiles": "O=CC=Cc1ccccc1", "odorant receptor agonist call": "active"}]}, {"target": "T4, OR2L13 (Homo sapiens) (UniProt Q8N349)", "T4 sequence (whole entry)": "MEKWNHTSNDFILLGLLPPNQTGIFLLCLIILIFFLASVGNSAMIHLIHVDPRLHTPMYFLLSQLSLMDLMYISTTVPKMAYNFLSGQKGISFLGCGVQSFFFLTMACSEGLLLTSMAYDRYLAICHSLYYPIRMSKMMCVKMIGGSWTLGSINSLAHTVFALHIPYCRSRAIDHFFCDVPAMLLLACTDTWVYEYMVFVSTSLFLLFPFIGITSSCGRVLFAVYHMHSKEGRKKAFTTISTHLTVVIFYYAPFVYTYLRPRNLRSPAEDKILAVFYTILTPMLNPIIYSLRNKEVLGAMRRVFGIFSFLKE", "conditions": "stereoisomer not certain", "summary_of_the_method": "as §1", "values": [{"smiles": "Cc1c([N+](=O)[O-])c(C)c([N+](=O)[O-])c(C(C)(C)C)c1[N+](=O)[O-]", "odorant receptor agonist call": "inactive"}, {"smiles": "Cc1cccc(C)c1", "odorant receptor agonist call": "inactive"}, {"smiles": "COc1ccc(C=O)cc1", "odorant receptor agonist call": "inactive"}, {"smiles": "C=CCOC(=O)Cc1ccccc1", "odorant receptor agonist call": "inactive"}]}]}
